Experimental data collected from several papers.
Each line is one published result; the experiments were not run side by side.

Structure (SMILES)	test	test system	setting	quantity	result
Cc1nc([C@@](C)(CC2CC2)NC(=O)c2cc(OCC(F)(F)F)c(C3CC3)cn2)no1		C57BL/6 mouse, plasma	intravenous	Vd	4 L/kg
COc1cc(C(=O)NC2CCN(C)CC2)c(F)cc1Nc1ncc(C(F)(F)F)c(Oc2cccc3c2C(=O)N(C)C3)n1		human, plasma	oral, 25 mg, multiple doses, once daily, patients	half-life	27.9 h
Cc1nonc1Cn1nnc2c(N3CC[C@H](O)C3)nc(C(C)(C)C)nc21		C57BL/6 mouse, plasma	intravenous	Vd	4.1 L/kg
CCCCCCCC(=O)NC[C@H](NC(=O)[C@H](CO)NC(=O)CN)C(=O)N[C@@H](Cc1ccccc1)C(=O)N[C@@H](CC(C)C)C(=O)N[C@@H](CO)C(=O)N1CCC[C@H]1C(=O)N[C@@H](CCC(=O)O)C(=O)O	chemical stability	PBS	1 mM, 24 h, pH 7.4	compound remaining	100%
COc1ccc(NC(=O)N2CCCCN3[C@H](CN(C)C)[C@H](c4ccc(C#Cc5ccccc5)cc4)[C@@H]3C2)cc1		mouse, plasma	intravenous	Vd	29 L/kg
C=CCNc1c(O)cc2c(O)c1C[C@@H](C)C[C@H](OC)[C@H](O)[C@@H](C)/C=C(\C)[C@H](OC(N)=O)[C@@H](OC)/C=C\C=C(/C)C(=O)N2		human, plasma	intravenous, 400 mg/m², patients, infusion	half-life	2.27 h
CCN(CC)CCCC[C@H](NC(=O)[C@H](CC(C)C)NC(=O)[C@H](C)NC(=O)[C@H](Cc1ccccc1)NC(=O)c1ccc(C(C)(C)C)cc1)C(=O)N[C@@H](CO)C(=O)OC		male Swiss mouse, blood	intravenous, 3 mg/kg	Vd	0.19 L/kg
CC(=C/C=C/C(C)=C/C(=O)O)/C=C1\CCCc2ccccc21		human, plasma	oral, 10 mg, single dose, fasted, healthy volunteers	half-life	5.76 h
N=C(N)NCCC[C@@H](NC(=O)[C@@H](N)Cc1ccccc1)C(=O)N[C@@H](Cc1ccccc1)C(=O)N[C@@H](CCCCN)C(N)=O		human, plasma	subcutaneous, 25 mg, multiple doses, once daily, patients	half-life	4 h
Nc1ncnc2c1ncn2[C@@H]1O[C@@H]2COP(=O)([S-])O[C@@H]3[C@H](O)[C@@H](COP([O-])(=S)O[C@H]2[C@H]1O)O[C@H]3n1cnc2c(N)ncnc21.[Na+].[Na+] (some centres unmarked)	chemical stability, HPLC	bovine, serum		half-life	67 h
CN[C@H](CC(C)C)C(=O)N[C@H]1C(=O)N[C@@H](CC(N)=O)C(=O)N[C@H]2C(=O)NC3C(=O)N[C@H](C(=O)N[C@H](C(=O)NCCC[N+](C)(C)C)c4cc(O)cc(O)c4-c4cc3ccc4O)[C@H](O)c3ccc(c(Cl)c3)Oc3cc2cc(c3OC2OC(CO)C(O)[C@H](O)[C@@H]2O[C@H]2CC(C)(NCc3ccc(-c4ccc(Cl)cc4)cc3)[C@H](O)[C@H](C)O2)Oc2ccc(cc2Cl)[C@H]1O (some centres unmarked)		mouse, plasma	intravenous, 10 mg/kg	Vd	1.25 L/kg
